The subject of assay [1] is Staphylococcus aureus. In words: Antibacterial activity against NEO-sensitive Staphylococcus aureus C1 after 15 to 20 hrs by CLSI protocol based microdilution assay. The assay is classed as functional. Summed up:
(§1)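 CLSI broth microdilution MIC in triplicate on exponential-phase cells, ~3×10^5 cells per mL in cation-adjusted Mueller-Hinton broth. Compound was added from 10× stocks in 10% DMSO as serial 2-fold dilutions, final 50 to 0.78 μM. Plates were incubated at 37 °C, humidified, 15-20 h. Growth was read as absorbance at 595 nm, and percent inhibition was averaged over triplicates.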
On the technique in general: Broth dilution looks for growth in wells or tubes with falling amounts of substance.

Assay [2] in a line: Antibacterial activity against NEO-sensitive Enterobacter cloacae 13047 at 6.25 uM after 15 to 20 hrs by CLSI protocol based microdilution assay relative to control. The format is functional, Enterobacter cloacae subsp. cloacae, ATCC 13047. Summed up: (§2)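 Single-concentration screen at 6.25 μM against exponential-phase cultures, in duplicate, with NEO as reference. Enterococcus was grown in BHI broth, M. smegmatis in TS broth with 0.05% Tween 80, and all other strains in TS broth. The 1% DMSO water vehicle was added to broth (background) and culture (growth control). Incubation was 37 °C, humidified, 15-20 h. Result is percent growth inhibition.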

In another assay the test system is Pseudomonas aeruginosa. In words: Antibacterial activity against NEO-resistant Pseudomonas aeruginosa 27853 at 6.25 uM after 15 to 20 hrs by CLSI protocol based microdilution assay relative to control. The assay is classed as functional. Summed up: (§3)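 Exponential-phase cultures were exposed to 6.25 μM compound in duplicate with neomycin as reference, at 37 °C in a humidified incubator for 15-20 h. Broth and culture controls received sterile water with 1% DMSO. Percent growth inhibition was calculated against the growth and background controls.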

Assay [3] is described as follows: Inhibition of AAC(6')-1e (unknown origin).
The test system of assay [4] is Staphylococcus aureus. In words: Antibacterial activity against methicillin-resistant Staphylococcus aureus 33591 at 6.25 uM after 15 to 20 hrs by CLSI protocol based microdilution assay relative to control. The format is functional. An outline of the steps:
as §3

Assay [5] deals with Staphylococcus aureus. In words: Antibacterial activity against NEO-sensitive Staphylococcus aureus 6538 after 15 to 20 hrs by CLSI protocol based microdilution assay. The assay is classed as functional. Summed up:
as §1

The test system of another assay is Klebsiella oxytoca. Nature of the assay: Antibacterial activity against NEO-sensitive Klebsiella oxytoca HM-625 at 6.25 uM after 15 to 20 hrs by CLSI protocol based microdilution assay relative to control. The format is functional. Summed up: as §2
For assay [6], the system named is Staphylococcus aureus. In words: Antibacterial activity against NEO-sensitive Staphylococcus aureus 25923 at 6.25 uM after 15 to 20 hrs by CLSI protocol based microdilution assay relative to control. The assay is classed as functional. An outline of the steps:
as §2

Assay [7] relates to Escherichia coli. In words: Antibacterial activity against multidrug-resistant Escherichia coli H4H at 6.25 uM after 15 to 20 hrs by CLSI protocol based microdilution assay relative to control. The assay is classed as functional. An outline of the steps:
as §3

The next assay deals with Streptococcus pyogenes. In words: Antibacterial activity against NEO-resistant Streptococcus pyogenes C203 at 6.25 uM after 15 to 20 hrs by CLSI protocol based microdilution assay relative to control. The assay is classed as functional. Summed up:
as §3

A further assay concerns Klebsiella pneumoniae. Nature of the assay: Antibacterial activity against Klebsiella pneumoniae NR-151410 at 6.25 uM after 15 to 20 hrs by CLSI protocol based microdilution assay relative to control. The assay is classed as functional. An outline of the steps:
as §2

The subject of assay [8] is Staphylococcus aureus. In words: Antibacterial activity against methicillin-resistant Staphylococcus aureus M0602 at 6.25 uM after 15 to 20 hrs by CLSI protocol based microdilution assay relative to control. The format is functional. An outline of the steps:
as §3

Assay [9] is described as follows: Inhibition of APH(2\")-1a (unknown origin).
The subject of a further assay is Bacillus anthracis. Nature of the assay: Antibacterial activity against NEO-sensitive Bacillus anthracis BA852 at 6.25 uM after 15 to 20 hrs by CLSI protocol based microdilution assay relative to control. The assay is classed as functional. An outline of the steps: as §3
The subject of assay [10] is Staphylococcus aureus. In words: Antibacterial activity against methicillin-resistant Staphylococcus aureus SU-5 at 6.25 uM after 15 to 20 hrs by CLSI protocol based microdilution assay relative to control. The assay is classed as functional. Summed up:
as §3

A further assay relates to Acinetobacter baumannii. In words: Antibacterial activity against NEO-sensitive Acinetobacter baumannii ATCC 19606 at 6.25 uM after 15 to 20 hrs by CLSI protocol based microdilution assay relative to control. The assay is classed as functional, ATCC 19606 = CIP 70.34 = JCM 6841. An outline of the steps:
as §2

For assay [11], the system named is Staphylococcus epidermidis. Nature of the assay: Antibacterial activity against NEO-sensitive Staphylococcus epidermidis 12384 at 6.25 uM after 15 to 20 hrs by CLSI protocol based microdilution assay relative to control. The format is functional. Summed up:
as §2

The test system of the next assay is Listeria monocytogenes. In words: Antibacterial activity against NEO-sensitive Listeria monocytogenes ATCC 19115 at 6.25 uM after 15 to 20 hrs by CLSI protocol based microdilution assay relative to control. The format is functional. An outline of the steps:
as §2

For assay [12], the system named is Ribosomal RNA A-site. In words: Displacement of F-NEO from human cytosolic rRNA-A site after 10 to 20 mins by fluorescence assay relative to NEO. The format is nucleic-acid assay. Also on record: concentration or dose not given beside the values. An outline of the steps:
(§4)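 100 nM F-NEO:A-site complex in 10 mM HEPES, 50 mM NaCl, 0.04 mM EDTA, pH 7.0, mixed with ligand and incubated 10-20 min at room temperature. Fluorescence read at ex 485/em 525 nm, in duplicate. Percent binding was computed from the intensities of ligand-treated complex, complex without ligand, and complex with neomycin.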

The test system of another assay is Enterococcus faecium. Nature of the assay: Antibacterial activity against NEO-intermediate sensitive Enterococcus faecium BM4105-RF at 6.25 uM after 15 to 20 hrs by CLSI protocol based microdilution assay relative to control. The format is functional. An outline of the steps: as §2
Assay [13] has as its target Ribosomal RNA A-site. Nature of the assay: Displacement of F-NEO from human mitochondrial rRNA-A site after 10 to 20 mins by fluorescence assay. The format is nucleic-acid assay. Summed up: (§5)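 A 100 nM F-NEO:A-site RNA complex in 10 mM HEPES, 50 mM NaCl, 0.04 mM EDTA, pH 7.0 was titrated with 2-fold dilutions of ligand from 20 to 0.009 μM, or from 60 or 40 μM for weaker ligands. Incubated 10-20 min at room temperature, fluorescence read at ex 485/em 525 nm. IC50 from dose-response curve fit.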

Assay [14] has as its target Ribosomal RNA A-site. Nature of the assay: Displacement of F-NEO from human cytosolic rRNA-A site after 10 to 20 mins by fluorescence assay. The assay is classed as nucleic-acid assay. Summed up:
as §5

Assay [15] is filed under the species Homo sapiens. In words: Displacement of F-NEO from human mitochondrial rRNA-A site C1410U mutant after 10 to 20 mins by fluorescence assay relative to NEO. Also on record: concentration or dose not given beside the values. An outline of the steps: as §4
Assay [16] deals with Escherichia coli. In words: Antibacterial activity against NEO-sensitive Escherichia coli ATCC 25922 at 6.25 uM after 15 to 20 hrs by CLSI protocol based microdilution assay relative to control. The format is functional. Summed up: as §2
In the next assay the test system is Enterococcus faecalis. In words: Antibacterial activity against NEO-intermediate sensitive Enterococcus faecalis ATCC 29212 at 6.25 uM after 15 to 20 hrs by CLSI protocol based microdilution assay relative to control. The assay is classed as functional. Summed up: as §2
Assay [17] in a line: Inhibition of Eis (unknown origin).
In assay [18] the test system is Staphylococcus aureus. Nature of the assay: Antibacterial activity against NEO-sensitive Staphylococcus aureus harboring NorA mutant at 6.25 uM after 15 to 20 hrs by CLSI protocol based microdilution assay relative to control. The format is functional. Summed up: as §3
The subject of assay [19] is Ribosomal RNA A-site. In words: Displacement of F-NEO from Escherichia coli rRNA-A site after 10 to 20 mins by fluorescence assay relative to NEO. The assay is classed as nucleic-acid assay. Also on record: concentration or dose not given beside the values. An outline of the steps: as §4
Assay [20] has as its system Staphylococcus aureus. In words: Antibacterial activity against NEO-sensitive Staphylococcus aureus NRS77 after 15 to 20 hrs by CLSI protocol based microdilution assay. The format is functional. Summed up:
as §1

Assay [21] concerns Escherichia coli. In words: Antibacterial activity against NEO-sensitive Escherichia coli harboring TolC mutant at 6.25 uM after 15 to 20 hrs by CLSI protocol based microdilution assay relative to control. The assay is classed as functional. Summed up: as §3
Assay [22] in a line: Inhibition of AAC(2')-1c (unknown origin).
Assay [23] concerns Mycolicibacterium smegmatis. Nature of the assay: Antibacterial activity against NEO-sensitive Mycobacterium smegmatis at 6.25 uM after 15 to 20 hrs by CLSI protocol based microdilution assay relative to control. The format is functional. An outline of the steps:
as §2

Assay [24] is described as follows: Inhibition of APH(3')-1a (unknown origin).
The subject of assay [25] is Staphylococcus aureus. In words: Antibacterial activity against methicillin-resistant Staphylococcus aureus A960649 at 6.25 uM after 15 to 20 hrs by CLSI protocol based microdilution assay relative to control. The assay is classed as functional. Summed up: as §3
A short description of assay [26]: Inhibition of AAC(3)-4 (unknown origin).
The subject of assay [27] is Ribosomal RNA A-site. Nature of the assay: Displacement of F-NEO from human mitochondrial rRNA-A site after 10 to 20 mins by fluorescence assay relative to NEO. The assay is classed as nucleic-acid assay. Details: concentration or dose not given beside the values. An outline of the steps:
as §4

Assay [28] relates to Staphylococcus aureus. In words: Antibacterial activity against NEO-sensitive Staphylococcus aureus C2 after 15 to 20 hrs by CLSI protocol based microdilution assay. The format is functional. Summed up:
as §1

Assay [29] is filed under the species Homo sapiens. Nature of the assay: Displacement of F-NEO from human mitochondrial rRNA-A site A1490G mutant after 10 to 20 mins by fluorescence assay relative to NEO. Summed up:
as §4

Assay [30] relates to Ribosomal RNA A-site. Nature of the assay: Displacement of F-NEO from Escherichia coli rRNA-A site after 10 to 20 mins by fluorescence assay. The assay is classed as nucleic-acid assay. Summed up: as §5
Assay [31] in a line: Displacement of F-NEO from human mitochondrial rRNA-A site C1410U mutant after 10 to 20 mins by fluorescence assay. An outline of the steps: as §5
Assay [32] concerns Ribosomal RNA A-site. In words: Binding affinity to rRNA-A site in human MDA-MB-231 cells assessed as inhibition of protein translation. The assay is classed as cell-based.

Converted amounts (≈) assume the structure as drawn. The source made the active and inactive calls. The calls are words filed in the database; no cut-off is given here. Some results are limits rather than exact numbers.

As usually defined, the MIC is the lowest concentration found to suppress growth. For orientation: inhibition means the relative decrease from the control value, in per cent. As usually defined, the IC50 is the concentration that inhibits the measured activity by half. With `NC[C@@H]1O[C@H](O[C@H]2[C@@H](O)[C@H](O[C@@H]3[C@@H](O)[C@H](N)C[C@H](N)[C@H]3O[C@H]3O[C@H](CN)[C@@H](O)[C@H](O)[C@H]3N)O[C@@H]2CNC(=O)CCc2ccc3ccc4cccc5ccc2c3c45)[C@H](N)[C@@H](O)[C@@H]1O`, the MIC in the assay with Staphylococcus aureus [1] was 25 µM (≈ 21.7 µg/mL); against Staphylococcus aureus [5], 12.5 µM (≈ 10.9 µg/mL); against Staphylococcus aureus [20], over 25 µM; with Staphylococcus aureus [28], 25 µM (≈ 21.7 µg/mL). Further, the Activity in assay [2] came to 0%; in the assay with Pseudomonas aeruginosa it was 14%; with Staphylococcus aureus [4] it was 14%; in the assay on Klebsiella oxytoca it was 5%; in the assay on Staphylococcus aureus [6], 15%; in the assay with Klebsiella pneumoniae, 13%. For the same compound, the Activity in the assay with Acinetobacter baumannii is 10%; in assay [11], 10%; with Enterococcus faecium it was 0%; in the assay with Escherichia coli [16], 0%; in the assay on Enterococcus faecalis, 6%; in assay [23], 35%. The compound also returned an Activity in the assay on Staphylococcus aureus [25] of 16%. Besides, the inhibition entry in [3], in assay [9], in assay [17], in [22], in assay [24] and in assay [26] was “Active” in each case. Besides, the outcome in the assay on Escherichia coli [7], in the assay on Streptococcus pyogenes, in the assay with Staphylococcus aureus [8], with Bacillus anthracis, with Staphylococcus aureus [10] and with Listeria monocytogenes was inactive. Moreover, the outcome in the assay on Staphylococcus aureus [18] and in the assay with Escherichia coli [21] was inactive. For the same compound, the inhibition in the assay with Ribosomal RNA A-site [12] was determined as 39%; in the assay listed under Homo sapiens [15], 65%; in the assay with Ribosomal RNA A-site [19] it was 33%; in the assay with Ribosomal RNA A-site [27], 47%; in the assay filed under Homo sapiens [29], 22%. In addition, the IC50 at Ribosomal RNA A-site [13] stood at 373 nM; on Ribosomal RNA A-site [14] it was 447 nM; in the assay with Ribosomal RNA A-site [30], 310 nM; in [31], 332 nM.

For `CC/C(=C(\c1ccccc1)c1ccc(OCCN(C)C)cc1)c1ccccc1` [TAMOXIFEN], the IC50 in the assay on Ribosomal RNA A-site [32] is 18100 nM.
